Measurements from ChEMBL document CHEMBL1126975 (J Med Chem, 1993).

Tests used:
[1] = molecular target: T1, Amine oxidase [flavin-containing] B (Rattus norvegicus, UniProt P19643); assay: Compound was evaluated for the reversibility test for the percentage inhibition of MAO B at 6.25 nM after the test at 12.5 nM
T1 sequence (P19643 whole entry): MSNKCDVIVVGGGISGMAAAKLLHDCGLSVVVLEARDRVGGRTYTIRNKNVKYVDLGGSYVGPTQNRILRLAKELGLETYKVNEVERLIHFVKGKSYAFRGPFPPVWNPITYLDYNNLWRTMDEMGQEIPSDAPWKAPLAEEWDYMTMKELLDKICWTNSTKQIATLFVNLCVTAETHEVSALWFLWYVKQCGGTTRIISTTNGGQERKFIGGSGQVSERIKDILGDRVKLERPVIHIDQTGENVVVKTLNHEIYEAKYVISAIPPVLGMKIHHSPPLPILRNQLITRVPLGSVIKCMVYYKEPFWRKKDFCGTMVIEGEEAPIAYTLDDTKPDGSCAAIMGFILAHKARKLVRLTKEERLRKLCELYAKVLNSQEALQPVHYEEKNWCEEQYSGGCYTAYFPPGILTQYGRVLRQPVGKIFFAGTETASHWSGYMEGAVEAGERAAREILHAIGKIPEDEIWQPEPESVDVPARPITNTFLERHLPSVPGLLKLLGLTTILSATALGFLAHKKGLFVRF
Summary of the method: (§1)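 Rat brain crude mitochondrial fraction (1.94 mg protein/mL) preincubated 1 h at 37 °C with or without inhibitor at 6.25 or 12.5 nM. Then diluted 200-fold in 100 mM phosphate pH 7.4 with 100 μM PEA, held 4 h at 37 °C, pelleted, and washed 1 h in buffer without PEA. Assayed under standard conditions (PEA 1 min); percent inhibition vs control.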

[2] = molecular target: T1, Amine oxidase [flavin-containing] B; assay: Compound was evaluated for the reversibility test for the percentage inhibition of MAO B at 6.25 nM before the test at 12.5 nM
[3] = molecular target: T1, Amine oxidase [flavin-containing] B; assay: Ex-Vivo Time course of evaluation for the percentage inhibition of MAO-B for 24 hr at single dose 1500 mg/kg through oral gavage; type: organism-based; parameters: dose 1500 mg/kg, route oral
[4] = molecular target: T1, Amine oxidase [flavin-containing] B; assay: Ex-Vivo Time course of evaluation for the percentage inhibition of MAO-B for 1 hr at single dose 5 mg/kg through oral gavage (p<0.001); type: organism-based; parameters: dose 5 mg/kg, route oral
Summary of the method: (§2)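 Fasted male Sprague-Dawley rats (150 g) dosed orally by gavage, drug suspended in Tween 80 plus 0.5% methylcellulose; vehicle controls. The 100 mg/kg arm was dosed daily for 9 days. Four rats per time point; brains frozen and homogenized in 0.1 M phosphate pH 7.4. Assayed at 37 °C with 8 μM [14C]PEA for 1 min; toluene/ethyl acetate extraction. Percent inhibition vs control, mean ± SEM.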

[5] = molecular target: T1, Amine oxidase [flavin-containing] B; assay: Ex-Vivo percentage inhibition of MAO-B after 24 hr single 5 mg/kg dose by oral gavage; type: organism-based; parameters: dose 5 mg/kg, route oral
Summary of the method: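 Ex vivo oral gavage in fasted male Sprague-Dawley rats (Tween 80 / 0.5% methylcellulose), four rats per group. Brain homogenate taken 24 h after dosing. MAO B assayed with 8 μM [14C]PEA, 1 min at 37 °C; percent inhibition vs vehicle control.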

[6] = molecular target: T1, Amine oxidase [flavin-containing] B; assay: Ex-Vivo Time course of evaluation for the percentage inhibition of MAO-B for 24 hr at single dose 1 mg/kg through oral gavage (not significant Wilcoxom''s test); type: organism-based; parameters: dose 1 mg/kg, route oral; summary of the method: as §2
[7] = molecular target: T1, Amine oxidase [flavin-containing] B; assay: Ex-Vivo Time course of evaluation for the percentage inhibition of MAO-B for 4 hr at single dose 1 mg/kg through oral gavage (p<0.001); type: organism-based; parameters: dose 1 mg/kg, route oral; summary of the method: as §2
[8] = molecular target: T1, Amine oxidase [flavin-containing] B; assay: Ex-Vivo Time course of evaluation for the percentage inhibition of MAO-B for 1 hr at single dose 1500 mg/kg through oral gavage (p<0.001); type: organism-based; parameters: dose 1500 mg/kg, route oral; summary of the method: as §2
[9] = molecular target: T1, Amine oxidase [flavin-containing] B; assay: In vitro inhibitory activity on rat brain MAO-B.
Summary of the method: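 Radiochemical assay at 37 °C, pH 7.4: MAO A with 10 μM [14C]5-HT, MAO B with 5 μM [14C]PEA. Drug preincubated 20 min with enzyme. Three experiments in duplicate.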

[10] = molecular target: T2, Amine oxidase [flavin-containing] A (Rattus norvegicus, UniProt P21396); assay: In Vitro evaluation for the inhibitory activity on rat brain by MAO-A
T2 sequence (P21396 whole entry): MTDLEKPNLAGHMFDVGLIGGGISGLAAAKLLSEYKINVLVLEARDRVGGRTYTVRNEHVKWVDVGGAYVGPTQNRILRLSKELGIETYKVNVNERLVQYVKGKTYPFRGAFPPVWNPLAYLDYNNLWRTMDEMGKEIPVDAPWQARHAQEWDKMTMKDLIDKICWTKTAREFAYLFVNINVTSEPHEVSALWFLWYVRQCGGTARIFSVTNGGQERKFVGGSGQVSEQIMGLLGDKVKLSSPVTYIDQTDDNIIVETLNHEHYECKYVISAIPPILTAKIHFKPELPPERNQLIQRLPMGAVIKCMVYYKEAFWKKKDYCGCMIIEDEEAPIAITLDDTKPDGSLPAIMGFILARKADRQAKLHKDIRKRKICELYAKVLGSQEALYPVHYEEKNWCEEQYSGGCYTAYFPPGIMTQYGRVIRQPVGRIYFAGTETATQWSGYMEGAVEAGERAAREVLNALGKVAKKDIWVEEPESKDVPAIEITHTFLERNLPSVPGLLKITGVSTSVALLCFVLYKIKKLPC
Summary of the method: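 Male Sprague-Dawley rat brain crude mitochondrial fraction, 0.195 mg protein/mL. Radiochemical assay at 37 °C, pH 7.4: MAO A with 10 μM [14C]5-HT, MAO B with 5 μM [14C]PEA. Drug preincubated 20 min with enzyme. […] Three experiments in duplicate.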

[11] = molecular target: T1, Amine oxidase [flavin-containing] B; assay: Compound was evaluated for the time-dependence inhibition of MAO-B at 60 minutes preincubation periods
Summary of the method: (§3)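 Male Sprague-Dawley rat brain crude mitochondrial fraction, MAO B. Drug preincubated with enzyme at 37 °C for 0, 20, 30 or 60 min, then radiochemical assay with 5 μM [14C]PEA at pH 7.4. IC50 read graphically from 9–12 concentrations; three experiments in duplicate.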

[12] = molecular target: T1, Amine oxidase [flavin-containing] B; assay: Ex-Vivo Time course of evaluation for the percentage inhibition of MAO-B for 4 hr at single dose 5 mg/kg through oral gavage (p<0.001); type: organism-based; parameters: dose 5 mg/kg, route oral; summary of the method: as §2
[13] = molecular target: T1, Amine oxidase [flavin-containing] B; assay: Compound was evaluated for the time-dependence inhibition of MAO-B at 30 minutes pre-incubation periods; summary of the method: as §3
[14] = molecular target: T1, Amine oxidase [flavin-containing] B; assay: Compound was evaluated for the time-dependence inhibition of MAO-B at 20 minutes pre-incubation periods; summary of the method: as §3
[15] = molecular target: T1, Amine oxidase [flavin-containing] B; assay: Ex-Vivo Time course of evaluation for the percentage inhibition of MAO-B for 0.5 hr at single dose 5 mg/kg through oral gavage (p<0.001); type: organism-based; parameters: dose 5 mg/kg, route oral; summary of the method: as §2
[16] = molecular target: T1, Amine oxidase [flavin-containing] B; assay: Ex-Vivo Time course of evaluation for the percentage inhibition of MAO-B for 24 hr at single dose 1500 mg/kg through oral gavage (p<0.001); type: organism-based; parameters: dose 1500 mg/kg, route oral; summary of the method: as §2
[17] = molecular target: T2, Amine oxidase [flavin-containing] A; assay: Compound was evaluated for the time-dependence inhibition of MAO-A at 60 minutes of preincubated period. values are same with or without pre-incubation
[18] = molecular target: T1, Amine oxidase [flavin-containing] B; assay: Compound was evaluated for the time-dependence inhibition of MAO-B at 0 minute pre-incubation periods; summary of the method: as §3
[19] = molecular target: T1, Amine oxidase [flavin-containing] B; assay: Ex-Vivo Time course of evaluation for the percentage inhibition of MAO-B for 24 hr at single dose 100 mg/kg through oral gavage; type: organism-based; parameters: dose 100 mg/kg, route oral
[20] = Selectivity for B form was estimated by the ratio of IC50 (MAO A) at 60 min to that of (MAO B)
[21] = molecular target: T1, Amine oxidase [flavin-containing] B; assay: Ex-Vivo Time course of evaluation for the percentage inhibition of MAO-B for 0.5 hr at single dose 1 mg/kg through oral gavage [p<0.01 (Bonferroni's test)]; type: organism-based; parameters: dose 1 mg/kg, route oral; summary of the method: as §2
[22] = molecular target: T1, Amine oxidase [flavin-containing] B; assay: Ex-Vivo Time course of evaluation for the percentage inhibition of MAO-B for 1 hr at single dose 1 mg/kg through oral gavage (p<0.001); type: organism-based; parameters: dose 1 mg/kg, route oral; summary of the method: as §2
[23] = molecular target: T1, Amine oxidase [flavin-containing] B; assay: Ex-Vivo Time course of evaluation for the percentage inhibition of MAO-B for 24 hr at once-daily dose for 9 days 100 mg/kg through oral gavage (p<0.001)
[24] = molecular target: T1, Amine oxidase [flavin-containing] B; assay: Ex-Vivo Time course of evaluation for the percentage inhibition of MAO-B for 1 hr at single dose 100 mg/kg through oral gavage (p<0.001); type: organism-based; parameters: dose 100 mg/kg, route oral
[25] = molecular target: T1, Amine oxidase [flavin-containing] B; assay: Compound was evaluated for the reversibility test for the percentage inhibition of MAO B at 6.25 nM after the test; summary of the method: as §1
[26] = molecular target: T1, Amine oxidase [flavin-containing] B; assay: Compound was evaluated for the reversibility test for the percentage inhibition of MAO B at 6.25 nM before the test

**Q.** Which inhibition at 0.00625 µM [1] does the source give for `C#CCN(C)[C@H](C)Cc1ccccc1` [SELEGILINE] here?
**A.** The inhibition at 0.00625 µM was 21%.

**Q.** What about the inhibition at 0.00625 µM [2] of the same compound?
**A.** Its inhibition at 0.00625 µM is 21%.

**Q.** Which inhibition at 1500 mg/kg [3] does the source give for `N#CCCn1nc(-c2ccc(OCc3ccccc3)cc2)oc1=O` here?
**A.** The inhibition at 1500 mg/kg was 2%.

**Q.** And the inhibition at 5 mg/kg [4]?
**A.** Its inhibition at 5 mg/kg is 87%.

**Q.** What about the inhibition at 5 mg/kg [5] of the same compound?
**A.** Its inhibition at 5 mg/kg is 18%.

**Q.** And the inhibition at 1 mg/kg [6]?
**A.** The inhibition at 1 mg/kg was 18%.

**Q.** And the inhibition at 1 mg/kg [7]?
**A.** The inhibition at 1 mg/kg was 75%.

**Q.** What about the inhibition at 1500 mg/kg [8] of the same compound?
**A.** The inhibition at 1500 mg/kg was 91%.

**Q.** What about the IC50 [9] of the same compound?
**A.** Its IC50 is 2.2 nM.

**Q.** And the Inhibition [10]?
**A.** The Inhibition was 10%.

**Q.** And the IC50 [11]?
**A.** Its IC50 is 1.4 nM.

**Q.** What about the inhibition at 5 mg/kg [12] of the same compound?
**A.** The inhibition at 5 mg/kg was 83%.

**Q.** What about the IC50 [13] of the same compound?
**A.** The IC50 was 2.2 nM.

**Q.** What about the IC50 [14] of the same compound?
**A.** Its IC50 is 2.7 nM.

**Q.** What about the inhibition at 5 mg/kg [15] of the same compound?
**A.** The inhibition at 5 mg/kg was 69%.

**Q.** What about the inhibition at 1500 mg/kg [16] of the same compound?
**A.** Its inhibition at 1500 mg/kg is 74%.

**Q.** What about the IC50 [17] of the same compound?
**A.** The IC50 was greater than 100000 nM.

**Q.** What about the IC50 [18] of the same compound?
**A.** Its IC50 is 25 nM.

**Q.** What about the inhibition at 100 mg/kg [19] of the same compound?
**A.** Its inhibition at 100 mg/kg is 3%.

**Q.** And the Selectivity [20]?
**A.** The Selectivity was greater than 71400.

**Q.** What about the inhibition at 1 mg/kg [21] of the same compound?
**A.** Its inhibition at 1 mg/kg is 34%.

**Q.** And the inhibition at 1 mg/kg [22]?
**A.** Its inhibition at 1 mg/kg is 86%.

**Q.** What about the inhibition at 100 mg/kg [23] of the same compound?
**A.** The inhibition at 100 mg/kg was 73%.

**Q.** What about the inhibition at 100 mg/kg [24] of the same compound?
**A.** Its inhibition at 100 mg/kg is 90%.

**Q.** What about the inhibition at 0.00625 µM [25] of the same compound?
**A.** The inhibition at 0.00625 µM was 102%.

**Q.** And the inhibition at 0.00625 µM [26]?
**A.** Its inhibition at 0.00625 µM is 35%.
